The species entered for assay [1] is Rattus norvegicus. Briefly: Fluid concentration in urine was determined in rats at 4 hr. In kind it is functional. Summed up: (§1)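 Rats dosed by gavage at 20 mg/kg; lung, liver, kidney, urine and serum sampled at 0.5, 1, 2, 4 and 6 h after dosing. Antibiotic measured by microbiological assay with Micrococcus luteus seeded in Antibiotic Medium 1. Zone sizes were read against the standard curve for the same compound. Each value is the average of three rats per time point.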

Assay [2] is filed under the species Rattus norvegicus. As to the kind of experiment: Fluid concentration in kidney tissue was determined in rats at 4 hr. The format is functional. Summed up:
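Rats were gavaged at 20 mg/kg and tissues sampled 0.5–6 h after dosing. Drug was assayed microbiologically with Micrococcus luteus seeded in Antibiotic Media 1. Zone sizes were read against each compound's own standard curve. Values are the mean of three rats per time point, in μg/g.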

Assay [3] is filed under the species Rattus norvegicus. Briefly: Fluid concentration in serum was determined in rats at 1 hr. In kind it is functional. Put shortly: as §1
Assay [4] concerns Mus musculus. Briefly: ED50 value was measured by sc administration against streptococcus pyogenes infection in mice (in vivo, in experiment 3). In kind it is functional. Put shortly: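 Infected mice were dosed orally or subcutaneously at 1 and 5 h postinfection, 0.25 mL of antibiotic solution in 10% aqueous ethanol per dose. Tartaric acid was added where needed for solubility. Several dose concentrations were tested to give the ED50.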

Assay [5] has as its system Mus musculus. As to the kind of experiment: Plasma concentration in mice was determined by oral administration, 20 mg/kg at 20 min. The format is functional, organism-based. The arrangement: dose 20 mg/kg. Summed up:
(§2)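 Mice given 20 mg/kg orally or subcutaneously; peripheral plasma sampled at 5, 20 and 40 min and at 1, 2 and 4 h after dosing. Microbiological assay used Micrococcus luteus seeded in Antibiotic Medium 1, with zone sizes converted by the compound's own standard curve. Each value is the average of five mice per time point.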

Assay [6] concerns Mus musculus. As to the kind of experiment: Plasma concentration in mice was determined by oral administration, 20 mg/kg at 40 min. In kind it is functional, organism-based. Further details: dose 20 mg/kg. Put shortly:
as §2

The subject of assay [7] is Rattus norvegicus. Briefly: Plasma concentration in rats was determined by subcutaneous administration, 20 mg/kg at 5 min. Further details: dose 20 mg/kg. In kind it is functional, organism-based. Summed up: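 Peripheral plasma antibiotic levels in rats given 20 mg/kg orally or subcutaneously. Plasma was sampled at timed points after dosing. Levels were measured by microbiological agar assay with Micrococcus luteus seeded in Antibiotic Media 1, reading zone sizes, and were calculated from a standard curve for the appropriate compound. Each value is the average of three rats per time point, in μg/mL.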

The species entered for assay [8] is Rattus norvegicus.
The species named for assay [9] is Rattus norvegicus. This is another data set of the same source.

In the case of `CC[C@H]1OC(=O)[C@H](C)[C@@H](O[C@H]2C[C@@](C)(OC)[C@@H](O)[C@H](C)O2)[C@H](C)[C@@H](O[C@@H]2O[C@H](C)C[C@H](N(C)C)[C@H]2O)[C@](C)(O)C[C@@H](C)C(=O)[C@H](C)[C@@H](O)[C@]1(C)O` [ERYTHROMYCIN], the Activity in assay [1] came out at 8.8 µg/mL; in [2], 0 µg/mL; in [3], 0.4 µg/mL.
Take `CCCN[C@@H]1[C@H](C)[C@@H](O)[C@](C)(O)[C@@H](CC)OC(=O)[C@H](C)[C@@H](OC2CC(C)(OC)C(O)C(C)O2)[C@H](C)[C@@H](OC2OC(C)CC(N(C)C)C2O)[C@](C)(O)C[C@H]1C` (some centres undefined): the ED50 in assay [4] turned out to be 1.7 mg/kg. Also, the Plasma concentration in [5] came to 0.01 µg/mL; in assay [6], 0.036 µg/mL; in assay [7], 0.04 µg/mL; in assay [8] it was 0.01 µg/mL; in assay [9] it was 0.06 µg/mL.

(Values after ChEMBL document CHEMBL1125014, “Synthesis and structure-activity relationships of new 9-N-alkyl derivatives of 9(S)-erythromycylamine” (1990).)
